Results published in ChEMBL document CHEMBL1141286, “Benzochromenones from the marine crinoid Comantheria rotula inhibit hypoxia-inducible factor-1 (HIF-1) in cell-based reporter assays and differentially suppress the growth of certain tumor cell lines” (J Nat Prod, 2007).
Activity calls are given as the source filed them. The calls are words filed in the database; no cut-off is given here.

Experiments:
LOX IMVI = assay: Growth inhibition of human LOXIMVI cells; format: functional
HOP-62 = assay: Growth inhibition of human HOP62 cells; format: functional
UACC-62 = assay: Growth inhibition of human UACC62 cells; format: functional
T47D [1] = assay: Inhibition of 1,10-phenanthroline-induced VEGF protein secretion in human T47D cells at 10 uM after 16 hrs by ELISA; format: functional, cell-based
How it was run: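 T47D cells stimulated with 1,10-phenanthroline, compound at 10 μM; secreted VEGF in conditioned media by ELISA, normalized to cell-lysate protein.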

DU-145 = assay: Growth inhibition of human DU145 cells; format: functional
CAKI-1 = assay: Growth inhibition of human CAKI1 cells; format: functional
KM12 = assay: Growth inhibition of human KM12 cells; format: functional
NCI-H322M = assay: Growth inhibition of human NCI-H322M cells; format: functional
T47D [2] = assay: Growth inhibition of human T47D cells; format: functional
MDA-MB-231 = assay: Growth inhibition of human MDA-MB-231 cells; format: functional
OVCAR-8 = assay: Growth inhibition of human OVACAR8 cells; format: functional
NCI-H460 = assay: Growth inhibition of human NCI-H460 cells; format: functional
[3] = Inhibition of 1,10-phenanthroline-induced HIF1 activation in T47D cells by TK-luciferase assay; format: cell-based; conditions: Homo sapiens
How it was run: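 HIF-1 reporter (pHRE-TK-Luc) assays in transfected PC-3 or T47D cells; HIF-1 induced by hypoxia or by the hypoxia mimetic 1,10-phenanthroline (10 μM); compounds at half-log concentrations; luciferase activity measured; IC50 from experiments in triplicate.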

Malme-3M = assay: Growth inhibition of human MALME-3M cells; format: functional
SR = assay: Growth inhibition of human SR cells; format: functional
SF-295 = assay: Growth inhibition of human SF295 cells; format: functional
A549 = assay: Growth inhibition of human A549 cells; format: functional
UO-31 = assay: Growth inhibition of human UO31 cells; format: functional
ACHN = assay: Growth inhibition of human ACHN cells; format: functional
OVCAR-5 = assay: Growth inhibition of human OVACAR5 cells; format: functional
SF-268 = assay: Growth inhibition of human SF268 cells; format: functional
NCI/ADR-RES = assay: Growth inhibition of human NCI/ADR-RES cells; format: functional
SNB-19 = assay: Growth inhibition of human SNB19 cells; format: functional
MDA-MB-435 = assay: Growth inhibition of human MDA-MB-435 cells; format: functional
HCT-116 = assay: Growth inhibition of human HCT116 cells; format: functional
SK-OV-3 = assay: Growth inhibition of human SK-OV3 cells; format: functional
NCI-H226 = assay: Growth inhibition of human NCI-H226 cells; format: functional
M14 = assay: Growth inhibition of human M14 cells; format: functional
PC-3 = assay: Growth inhibition of human PC3 cells; format: functional
U-251 = assay: Growth inhibition of human U251 cells; format: functional
MCF7 = assay: Growth inhibition of human MCF7 cells; format: functional
K562 = assay: Growth inhibition of human K562 cells; format: functional
HCC 2998 = assay: Growth inhibition of human HCC2998 cells; format: functional
[4] = DPPH radical scavenging activity relative to Trolox; format: functional; design: concentration or dose not given beside the values
How it was run: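 Compounds were made up as DMSO stocks and diluted in isopropanol to a final 10 μM. Each was mixed with DPPH in isopropanol at 10 μM or 30 μM DPPH, and absorbance was read at 515 nm. Scavenging was calculated as [1 − OD515(compound)/OD515(control)] × 100, then expressed as a percentage of Trolox activity. One experiment was run in triplicate.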

SF-539 = assay: Growth inhibition of human SF539 cells; format: functional
RXF 393 = assay: Growth inhibition of human RXF393 cells; format: functional
BT-549 = assay: Growth inhibition of human BT549 cells; format: functional
HOP-92 = assay: Growth inhibition of human HOP92 cells; format: functional
EKVX = assay: Growth inhibition of human EKVX cells; format: functional
NCI-H23 = assay: Growth inhibition of human NCI-H23 cells; format: functional
[5] = read-out: Log LC50 (the source's name) (converted)

CCCc1cc(=O)c2c(OC)c3c(OC)cc(O)c(Oc4c(O)cc(OC)c5c(OC)c6c(=O)cc(CCC)oc6cc45)c3cc2o1
GI50 (LOX IMVI): 3.47 µM
LC50 (LOX IMVI): 41.7 µM
TGI (LOX IMVI; read-out: Log TGI (converted)): 11.5 µM
GI50 (HOP-62): 2.57 µM
CC50 (HOP-62; [5]): 28.2 µM
TGI (HOP-62; read-out: Log TGI (converted)): 8.13 µM
GI50 (UACC-62): 4.9 µM
LC50 (lethal concentration, 50% cell kill) (UACC-62): 41.7 µM
TGI (UACC-62; read-out: Log TGI (converted)): 17 µM
Activity (T47D [1]): inactive
GI50 (DU-145): 6.03 µM
CC50 (DU-145; [5]): 43.7 µM
TGI (DU-145; read-out: Log TGI (converted)): 18.6 µM
GI50 (CAKI-1): 11 µM
LC50 (CAKI-1): 47.9 µM
TGI (CAKI-1; read-out: Log TGI (converted)): 22.9 µM
GI50 (KM12): 13.8 µM
CC50 (KM12; [5]): 69.2 µM
TGI (KM12; read-out: Log TGI (converted)): 30.9 µM
GI50 (NCI-H322M): 13.5 µM
CC50 (NCI-H322M; [5]): 55 µM
TGI (NCI-H322M; read-out: Log TGI (converted)): 27.5 µM
GI50 (T47D [2]): 3.63 µM
LC50 (T47D [2]): 91.2 µM
TGI (T47D [2]; read-out: Log TGI (converted)): 12.9 µM
GI50 (MDA-MB-231): 6.31 µM
LC50 (MDA-MB-231): 53.7 µM
TGI (MDA-MB-231; read-out: Log TGI (converted)): 21.4 µM
GI50 (OVCAR-8): 4.68 µM
LC50 (OVCAR-8): 100 µM
TGI (OVCAR-8; read-out: Log TGI (converted)): 53.7 µM
GI50 (NCI-H460): 10.7 µM
CC50 (NCI-H460; [5]): 89.1 µM
TGI (NCI-H460; read-out: Log TGI (converted)): 30.9 µM
IC50 [3]: 0.8 µM
GI50 (Malme-3M): 7.41 µM
CC50 (Malme-3M; [5]): 49 µM
TGI (Malme-3M; read-out: Log TGI (converted)): 20.4 µM
GI50 (SR): 2.88 µM
CC50 (SR; [5]): 77.6 µM
TGI (SR; read-out: Log TGI (converted)): 7.08 µM
GI50 (SF-295): 5.13 µM
LC50 (SF-295): 50.1 µM
TGI (SF-295; read-out: Log TGI (converted)): 18.6 µM
GI50 (A549): 11.2 µM
CC50 (A549; [5]): 72.4 µM
TGI (A549; read-out: Log TGI (converted)): 28.8 µM
GI50 (UO-31): 6.61 µM
LC50 (UO-31): 45.7 µM
TGI (UO-31; read-out: Log TGI (converted)): 19.5 µM
GI50 (ACHN): 7.08 µM
CC50 (ACHN; [5]): 45.7 µM
TGI (ACHN; read-out: Log TGI (converted)): 20 µM
GI50 (OVCAR-5): 7.08 µM
LC50 (OVCAR-5): 100 µM
TGI (OVCAR-5; read-out: Log TGI (converted)): 30.9 µM
GI50 (SF-268): 12.6 µM
LC50 (SF-268): 66.1 µM
TGI (SF-268; read-out: Log TGI (converted)): 28.8 µM
GI50 (NCI/ADR-RES): 6.76 µM
LC50 (concentration killing 50% of cells) (NCI/ADR-RES): 100 µM
TGI (NCI/ADR-RES; read-out: Log TGI (converted)): 67.6 µM
GI50 (SNB-19): 15.8 µM
LC50 (SNB-19): 55 µM
TGI (SNB-19; read-out: Log TGI (converted)): 29.5 µM
GI50 (MDA-MB-435): 2.24 µM
LC50 (MDA-MB-435): 15.8 µM
TGI (MDA-MB-435; read-out: Log TGI (converted)): 5.13 µM
GI50 (HCT-116): 3.39 µM
CC50 (HCT-116; [5]): 34.7 µM
TGI (HCT-116; read-out: Log TGI (converted)): 11.5 µM
GI50 (SK-OV-3): 15.1 µM
LC50 (SK-OV-3): 53.7 µM
TGI (SK-OV-3; read-out: Log TGI (converted)): 28.2 µM
GI50 (NCI-H226): 16.2 µM
CC50 (NCI-H226; [5]): 79.4 µM
TGI (NCI-H226; read-out: Log TGI (converted)): 35.5 µM
GI50 (M14): 3.02 µM
LC50 (50% lethal concentration) (M14): 34.7 µM
TGI (M14; read-out: Log TGI (converted)): 11.5 µM
GI50 (PC-3): 6.31 µM
LC50 (PC-3): 46.8 µM
TGI (PC-3; read-out: Log TGI (converted)): 20 µM
GI50 (U-251): 4.68 µM
LC50 (U-251): 41.7 µM
TGI (U-251; read-out: Log TGI (converted)): 15.8 µM
GI50 (MCF7): 3.31 µM
LC50 (MCF7): 100 µM
TGI (MCF7; read-out: Log TGI (converted)): 10 µM
GI50 (K562): 4.79 µM
CC50 (K562; [5]): 58.9 µM
TGI (K562; read-out: Log TGI (converted)): 14.8 µM
GI50 (HCC 2998): 13.5 µM
CC50 (HCC 2998; [5]): 56.2 µM
TGI (HCC 2998; read-out: Log TGI (converted)): 27.5 µM
Activity [4]: 40%
GI50 (SF-539): 11.2 µM
LC50 (SF-539): 50.1 µM
TGI (SF-539; read-out: Log TGI (converted)): 23.4 µM
GI50 (RXF 393): 1.62 µM
LC50 (RXF 393): 30.2 µM
TGI (RXF 393; read-out: Log TGI (converted)): 5.62 µM
GI50 (BT-549): 3.09 µM
LC50 (BT-549): 34.7 µM
TGI (BT-549; read-out: Log TGI (converted)): 11.2 µM
GI50 (HOP-92): 2.14 µM
CC50 (HOP-92; [5]): 50.1 µM
TGI (HOP-92; read-out: Log TGI (converted)): 13.8 µM
GI50 (EKVX): 4.37 µM
CC50 (EKVX; [5]): 44.7 µM
TGI (EKVX; read-out: Log TGI (converted)): 16.6 µM
GI50 (NCI-H23): 2.45 µM
CC50 (NCI-H23; [5]): 33.9 µM
TGI (NCI-H23; read-out: Log TGI (converted)): 6.92 µM
